The target of assay [1] is Delta-type opioid receptor (Rattus norvegicus, UniProt P33533). Nature of the assay: Binding affinity against opioid receptor delta in rats by displacing [3H]DPDPE.
The target in assay [2] is Mu-type opioid receptor (Rattus norvegicus, UniProt P33535). Put plainly: Binding affinity against opioid receptor mu in rats by displacing [3H]-DAGO.
The species named for assay [3] is Mus musculus. Nature of the assay: Concentration required to inhibit electrically induced twitch by 50% in mouse vas deferens(MVD). The assay is classed as functional. The procedure, abridged: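 Mouse vas deferens field-stimulated at 0.1 Hz, 1 ms, 40 V; twitch recorded with an isometric transducer. Peptide doses added to the aerated bath, with three to four washes at 10-min intervals between doses. IC50 from log-dose curves, normalized against a dermorphin or morphine standard run on each tissue.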

The species named for assay [4] is Cavia porcellus. Nature of the assay: Concentration required to inhibit electrically induced twitch by 50% in guinea pig ileum(GPI). Format: functional.

Structures are written as SMILES. pIC50, pKi: −log10 of the molar value. Where only a bound is given, the exact number is not on record here.

Results on ten compounds are retold here after ChEMBL document CHEMBL1126113, “Para-substituted Phe3 deltorphin analogues: enhanced selectivity of halogenated derivatives for delta opioid receptor sites” (J Med Chem, 1992).

Chain of Delta-type opioid receptor (P33533 whole entry): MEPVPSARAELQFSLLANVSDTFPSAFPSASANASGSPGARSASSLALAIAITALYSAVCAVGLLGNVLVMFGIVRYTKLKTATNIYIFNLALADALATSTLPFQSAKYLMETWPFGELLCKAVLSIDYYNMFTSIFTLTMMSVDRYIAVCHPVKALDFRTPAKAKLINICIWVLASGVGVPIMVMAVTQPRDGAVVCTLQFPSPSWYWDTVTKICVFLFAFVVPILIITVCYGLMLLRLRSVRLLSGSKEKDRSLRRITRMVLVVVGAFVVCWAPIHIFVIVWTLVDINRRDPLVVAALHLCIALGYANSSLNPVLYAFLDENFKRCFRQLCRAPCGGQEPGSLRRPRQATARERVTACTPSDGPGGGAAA
Chain of Mu-type opioid receptor (P33535 whole entry): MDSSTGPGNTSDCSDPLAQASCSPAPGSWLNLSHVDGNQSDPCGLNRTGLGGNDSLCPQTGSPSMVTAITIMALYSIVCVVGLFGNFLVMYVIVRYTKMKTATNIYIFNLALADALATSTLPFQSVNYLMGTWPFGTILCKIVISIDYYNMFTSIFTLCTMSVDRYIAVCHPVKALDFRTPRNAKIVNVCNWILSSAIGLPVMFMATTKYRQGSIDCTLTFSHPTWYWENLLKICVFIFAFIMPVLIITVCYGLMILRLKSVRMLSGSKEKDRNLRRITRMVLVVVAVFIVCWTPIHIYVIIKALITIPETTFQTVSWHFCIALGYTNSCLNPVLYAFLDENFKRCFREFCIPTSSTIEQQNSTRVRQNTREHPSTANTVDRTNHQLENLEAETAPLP

Take `CC(C)[C@H](NC(=O)[C@H](CC(=O)O)NC(=O)[C@H](Cc1ccc(Br)cc1)NC(=O)[C@@H](C)NC(=O)[C@@H](N)Cc1ccc(O)cc1)C(=O)N[C@H](C(=O)NCC(N)=O)C(C)C`: the negative-log Ki (pKi) in assay [1] was 8.62; in assay [2], 5.32. Also, the figures for the negative-log IC50 (pIC50) in assay [3] and in assay [4] were 8.96 and 5.15, respectively.
For `CC(C)[C@H](NC(=O)[C@H](CC(=O)O)NC(=O)[C@H](Cc1ccc([N+](=O)[O-])cc1)NC(=O)[C@@H](C)NC(=O)[C@@H](N)Cc1ccc(O)cc1)C(=O)N[C@H](C(=O)NCC(N)=O)C(C)C`, in that order: 7.14, 5.62, 5.92 and less than 5.00.
For `CC(C)[C@H](NC(=O)[C@H](CC(=O)O)NC(=O)[C@H](Cc1ccccc1)NC(=O)[C@@H](C)NC(=O)[C@@H](N)Cc1ccc(O)cc1)C(=O)N[C@H](C(=O)NCC(N)=O)C(C)C` [DELTORPHIN C] the same measures were 9.62, 6.57, 9.85 and 6.38.
`CC(C)[C@H](NC(=O)[C@H](CC(=O)O)NC(=O)[C@H](Cc1ccc(I)cc1)NC(=O)[C@@H](C)NC(=O)[C@@H](N)Cc1ccc(O)cc1)C(=O)N[C@H](C(=O)NCC(N)=O)C(C)C`: the values for the negative logarithm of the Ki (pKi) in assay [1] and in assay [2] were 8.79 and 5.85, respectively. Besides, the pIC50 in assay [3] was 7.77; in assay [4] it was less than 5.00.
Take `CC(C)[C@H](NC(=O)[C@H](CCC(=O)O)NC(=O)[C@H](Cc1ccc([N+](=O)[O-])cc1)NC(=O)[C@@H](C)NC(=O)[C@@H](N)Cc1ccc(O)cc1)C(=O)N[C@H](C(=O)NCC(N)=O)C(C)C`: the negative-log Ki (pKi) was 7.00 in assay [1] and 5.84 in assay [2]. Moreover, the results for the negative logarithm of the IC50 (pIC50) in assay [3] and in assay [4] were 6.37 and less than 5.00, respectively.
For `CC(C)[C@H](NC(=O)[C@H](CC(=O)O)NC(=O)[C@H](Cc1ccc(Cl)cc1)NC(=O)[C@@H](C)NC(=O)[C@@H](N)Cc1ccc(O)cc1)C(=O)N[C@H](C(=O)NCC(N)=O)C(C)C` the same measures were 8.80, 6.54, 9.80 and 5.74.
For `CC(C)[C@H](NC(=O)[C@H](CC(=O)O)NC(=O)[C@H](Cc1ccc(N)cc1)NC(=O)[C@@H](C)NC(=O)[C@@H](N)Cc1ccc(O)cc1)C(=O)N[C@H](C(=O)NCC(N)=O)C(C)C` the same measures were 7.47, 6.30, 5.96 and less than 5.00.
For `CC(C)[C@H](NC(=O)[C@H](CC(=O)O)NC(=O)[C@H](Cc1ccc(F)cc1)NC(=O)[C@@H](C)NC(=O)[C@@H](N)Cc1ccc(O)cc1)C(=O)N[C@H](C(=O)NCC(N)=O)C(C)C`, in that order: 9.29, 6.26, 8.46 and 5.96.
In the case of `CC(C)[C@H](NC(=O)[C@H](CCC(=O)O)NC(=O)[C@H](Cc1ccc(N)cc1)NC(=O)[C@@H](C)NC(=O)[C@@H](N)Cc1ccc(O)cc1)C(=O)N[C@H](C(=O)NCC(N)=O)C(C)C`, the pKi in assay [1] was 7.32; in assay [2], 5.61. Moreover, the pIC50 in assay [3] was 6.52; in assay [4], less than 5.00.
In assay [1], `CC(C)[C@H](NC(=O)[C@H](CCC(=O)O)NC(=O)[C@H](Cc1ccccc1)NC(=O)[C@H](C)NC(=O)[C@@H](N)Cc1ccc(O)cc1)C(=O)N[C@H](C(=O)NCC(=O)O)C(C)C` [DELTORPHINE II] showed a negative-log Ki (pKi) of 9.92. The negative logarithm of the IC50 (pIC50) in assay [3] was 9.12; in assay [4], 5.28.

By pKi is commonly meant the Ki on a negative log10 scale, so that one unit is a factor of ten. High values mean a small Ki, low ones a large Ki. One may read the pIC50 as the IC50 on a negative log10 scale, so that one unit is a factor of ten. Read a low pIC50 as a large IC50.
